This note sets out measurements from ChEMBL document CHEMBL4014339, “Discovery of 1,4-Benzodiazepine-2,5-dione (BZD) Derivatives as Dual Nucleotide Binding Oligomerization Domain Containing 1/2 (NOD1/NOD2) Antagonists Sensitizing Paclitaxel (PTX) To Suppress Lewis Lung Carcinoma (LLC) Growth in Vivo” (J Med Chem, 2017).

The source made the active and inactive calls. The rule behind the calls is not given here.

For experiment [1], the target named is T1, Nucleotide-binding oligomerization domain-containing protein 1 (Homo sapiens) (UniProt Q9Y239).
T1 sequence (whole entry): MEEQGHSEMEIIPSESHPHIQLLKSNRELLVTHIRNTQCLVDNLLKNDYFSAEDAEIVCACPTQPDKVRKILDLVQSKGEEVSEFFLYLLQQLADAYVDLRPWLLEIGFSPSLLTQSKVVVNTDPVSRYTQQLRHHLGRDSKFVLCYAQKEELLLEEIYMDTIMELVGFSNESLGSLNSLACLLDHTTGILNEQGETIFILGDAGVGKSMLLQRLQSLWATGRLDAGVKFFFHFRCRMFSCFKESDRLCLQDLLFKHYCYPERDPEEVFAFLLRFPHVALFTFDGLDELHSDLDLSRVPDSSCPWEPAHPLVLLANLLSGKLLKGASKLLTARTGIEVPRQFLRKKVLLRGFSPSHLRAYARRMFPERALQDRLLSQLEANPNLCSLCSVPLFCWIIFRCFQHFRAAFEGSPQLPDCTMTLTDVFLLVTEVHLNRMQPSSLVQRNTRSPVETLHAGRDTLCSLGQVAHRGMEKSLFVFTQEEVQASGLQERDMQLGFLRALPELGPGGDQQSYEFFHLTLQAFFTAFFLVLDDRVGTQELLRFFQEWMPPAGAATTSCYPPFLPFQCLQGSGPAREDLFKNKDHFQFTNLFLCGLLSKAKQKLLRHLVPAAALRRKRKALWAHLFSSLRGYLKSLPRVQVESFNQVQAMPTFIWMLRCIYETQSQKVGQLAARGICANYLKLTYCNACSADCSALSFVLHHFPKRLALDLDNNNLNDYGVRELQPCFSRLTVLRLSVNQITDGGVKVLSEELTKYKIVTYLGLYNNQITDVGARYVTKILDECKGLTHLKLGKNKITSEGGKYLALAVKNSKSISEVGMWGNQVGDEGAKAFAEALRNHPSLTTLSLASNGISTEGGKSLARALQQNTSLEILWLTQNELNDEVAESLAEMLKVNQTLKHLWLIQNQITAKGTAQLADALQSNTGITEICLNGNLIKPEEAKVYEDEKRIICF
Briefly: Antagonist activity at human NOD1 expressed in HEK-Blue cells assessed as inhibition of C12-iE-DAP-stimulated cell activation at 10 uM preincubated for 3 hrs followed by C12-iE-DAP addition measured after 20 hrs by SEAP reporter gene assay. Format: cell-based. The gist of the method:
(§1)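 HEK-Blue hNOD1 or hNOD2 cells preincubated with compound 3 h, then stimulated 20 h with C12-iE-DAP 50 ng/mL (NOD1) or MDP 100 ng/mL (NOD2); SEAP in supernatant quantified. Primary screen at 10 μM, hits repeated in triplicate; IC50 from dose-response, mean ± SD (n = 3), only for compounds reaching ≥50% inhibition at the screening concentration.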

The target of experiment [2] is T2, Nucleotide-binding oligomerization domain-containing protein 1 (Homo sapiens, UniProt Q9Y239).
T2 sequence (Q9Y239 whole entry): T1 sequence (whole entry)
Briefly: Antagonist activity at human NOD1 expressed in HEK-blue cells assessed as inhibition of C12-iE-DAP-stimulated cell activation preincubated for 3 hrs followed by C12-iE-DAP addition measured after 20 hrs by SEAP reporter gene assay. Format: cell-based. The gist of the method: as §1

Experiment [3] concerns the target Toll-like receptor 2 (Homo sapiens) (UniProt O60603). Description: Inhibition of human TLR2 expressed in HEK-Blue cells assessed as reduction in Pam3CSK4-stimulated SEAP release preincubated for 3 hrs followed by Pam3CSK4 addition measured after 20 hrs by spectrophotometric analysis. The class given is cell-based.
Experiment [4] has as its target Toll-like receptor 4 (Homo sapiens) (UniProt O00206). Description: Inhibition of human TLR4 expressed in HEK-Blue cells assessed as reduction in LPS-EK-stimulated SEAP release preincubated for 3 hrs followed by LPS-EK addition measured after 20 hrs by spectrophotometric analysis. The class given is cell-based.
The target of experiment [5] is T3, Nucleotide-binding oligomerization domain-containing protein 2 (Homo sapiens, UniProt Q9HC29). Briefly: Inhibition of NOD2 in human PBMC-derived macrophages assessed as reduction in MDP-stimulated TNFalpha mRNA expression at 10 uM preincubated for 1 hr followed by MDP stimulation for 90 mins by RT-qPCR analysis. In a few lines:
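Human CD14+ monocytes from donor PBMC, differentiated 7 days with M-CSF 20 ng/mL to macrophages; 1.0 × 10^6 cells pretreated 1 h with compound (final 0.1% DMSO), then C12-iE-DAP 500 ng/mL or MDP 5 μg/mL for 90 min. IL-6/TNF-α mRNA by qRT-PCR, normalized to GAPDH; stimulated response set to 100%.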
On the technique in general: In qPCR the cycle at which signal appears reflects the starting amount.

Experiment [6] addresses T1, Nucleotide-binding oligomerization domain-containing protein 1 (Homo sapiens). Description: Inhibition of human NOD1 expressed in HEK293 cells assessed as reduction in C12-iE-DAP-stimulated IL8 secretion preincubated with compound followed by C12-iE-DAP stimulation measured after 24 hrs by ELISA. The class given is cell-based. For orientation: In an ELISA, binding on a coated surface is turned into a signal by an enzyme label.

The target in experiment [7] is T3, Nucleotide-binding oligomerization domain-containing protein 2. Briefly: Inhibition of human NOD2 expressed in HEK293 cells assessed as reduction in MDP-stimulated IL8 secretion preincubated with compound followed by MDP stimulation measured after 24 hrs by ELISA. The class given is cell-based.
Experiment [8] deals with Lewis lung carcinoma cell line. Description: Potentiation of paclitaxel-mediated antitumor activity against mouse LLC cells implanted in C57BL/6 mouse assessed as tumor weight inhibition at 20 mg/kg, iv administered daily measured 11 days after tumor implantation (reference value: 34.54 %). The class given is functional. Conditions: 264 h, read-out: TGI.
For experiment [9], the target named is T1, Nucleotide-binding oligomerization domain-containing protein 1 (Homo sapiens). Briefly: Inhibition of NOD1 in human PBMC-derived macrophages assessed as reduction in C12-iE-DAP-stimulated JNK phosphorylation at 1 to 10 uM preincubated for 1 hr followed by C12-iE-DAP stimulation for 45 mins by Western blot analysis. For orientation: Immunoblotting shows a protein as a band on a membrane.

For experiment [10] the target is unchanged. Briefly: Inhibition of NOD1 in human PBMC-derived macrophages assessed as reduction in C12-iE-DAP-stimulated p38 phosphorylation at 1 to 10 uM preincubated for 1 hr followed by C12-iE-DAP stimulation for 45 mins by Western blot analysis.
The target is the same in experiment [11]. Briefly: Inhibition of NOD1 in human PBMC-derived macrophages assessed as reduction in C12-iE-DAP-stimulated ERK phosphorylation at 1 to 10 uM preincubated for 1 hr followed by C12-iE-DAP stimulation for 45 mins by Western blot analysis.
Experiment [12] shares this target. Description: Inhibition of NOD1 in human PBMC-derived macrophages assessed as reduction of C12-iE-DAP-mediated decrease in IkBalpha levels at 1 to 10 uM preincubated for 1 hr followed by C12-iE-DAP stimulation for 45 mins by Western blot analysis.
Experiment [13] has as its target T3, Nucleotide-binding oligomerization domain-containing protein 2. Description: Inhibition of human NOD2 expressed in HEK293 cells assessed as suppression of MDP-stimulated p38 phosphorylation preincubated for 1 hr followed by MDP stimulation measured after 1 hr by Western blot analysis.
For experiment [14] the target is unchanged. Description: Inhibition of human NOD2 expressed in HEK293 cells assessed as reduction of MDP-mediated decrease in IkBalpha levels preincubated for 1 hr followed by MDP addition measured after 1 hr by Western blot analysis.

T3 sequence (Q9HC29 whole entry, the tested form may be a part): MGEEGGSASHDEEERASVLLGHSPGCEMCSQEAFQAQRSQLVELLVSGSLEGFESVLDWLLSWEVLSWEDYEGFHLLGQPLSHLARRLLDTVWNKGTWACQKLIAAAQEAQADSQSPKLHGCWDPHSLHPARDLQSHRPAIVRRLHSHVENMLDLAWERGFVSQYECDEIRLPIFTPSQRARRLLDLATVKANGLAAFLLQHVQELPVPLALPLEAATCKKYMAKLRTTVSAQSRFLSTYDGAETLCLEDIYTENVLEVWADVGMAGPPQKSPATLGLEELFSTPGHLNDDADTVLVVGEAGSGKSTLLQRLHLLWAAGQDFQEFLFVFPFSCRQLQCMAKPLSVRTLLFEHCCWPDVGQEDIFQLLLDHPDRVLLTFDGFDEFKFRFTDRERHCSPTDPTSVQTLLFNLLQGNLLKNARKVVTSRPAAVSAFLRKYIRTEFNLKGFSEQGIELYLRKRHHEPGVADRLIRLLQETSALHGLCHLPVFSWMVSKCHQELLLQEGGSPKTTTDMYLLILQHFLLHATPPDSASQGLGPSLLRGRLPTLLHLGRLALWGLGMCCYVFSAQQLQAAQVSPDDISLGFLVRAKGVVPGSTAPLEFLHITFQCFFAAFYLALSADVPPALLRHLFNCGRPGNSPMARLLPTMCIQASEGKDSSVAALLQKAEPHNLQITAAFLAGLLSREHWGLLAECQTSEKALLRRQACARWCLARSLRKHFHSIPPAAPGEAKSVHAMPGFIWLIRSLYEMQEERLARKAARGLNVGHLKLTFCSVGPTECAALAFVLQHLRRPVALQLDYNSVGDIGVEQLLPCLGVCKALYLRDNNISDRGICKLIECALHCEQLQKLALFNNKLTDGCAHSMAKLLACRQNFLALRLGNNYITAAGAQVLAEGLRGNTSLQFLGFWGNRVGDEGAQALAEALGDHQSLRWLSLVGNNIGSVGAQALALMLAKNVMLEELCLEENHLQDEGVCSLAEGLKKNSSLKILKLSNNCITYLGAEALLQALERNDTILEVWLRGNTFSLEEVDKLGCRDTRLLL
Chain of Toll-like receptor 2 (Homo sapiens) (O60603 whole entry): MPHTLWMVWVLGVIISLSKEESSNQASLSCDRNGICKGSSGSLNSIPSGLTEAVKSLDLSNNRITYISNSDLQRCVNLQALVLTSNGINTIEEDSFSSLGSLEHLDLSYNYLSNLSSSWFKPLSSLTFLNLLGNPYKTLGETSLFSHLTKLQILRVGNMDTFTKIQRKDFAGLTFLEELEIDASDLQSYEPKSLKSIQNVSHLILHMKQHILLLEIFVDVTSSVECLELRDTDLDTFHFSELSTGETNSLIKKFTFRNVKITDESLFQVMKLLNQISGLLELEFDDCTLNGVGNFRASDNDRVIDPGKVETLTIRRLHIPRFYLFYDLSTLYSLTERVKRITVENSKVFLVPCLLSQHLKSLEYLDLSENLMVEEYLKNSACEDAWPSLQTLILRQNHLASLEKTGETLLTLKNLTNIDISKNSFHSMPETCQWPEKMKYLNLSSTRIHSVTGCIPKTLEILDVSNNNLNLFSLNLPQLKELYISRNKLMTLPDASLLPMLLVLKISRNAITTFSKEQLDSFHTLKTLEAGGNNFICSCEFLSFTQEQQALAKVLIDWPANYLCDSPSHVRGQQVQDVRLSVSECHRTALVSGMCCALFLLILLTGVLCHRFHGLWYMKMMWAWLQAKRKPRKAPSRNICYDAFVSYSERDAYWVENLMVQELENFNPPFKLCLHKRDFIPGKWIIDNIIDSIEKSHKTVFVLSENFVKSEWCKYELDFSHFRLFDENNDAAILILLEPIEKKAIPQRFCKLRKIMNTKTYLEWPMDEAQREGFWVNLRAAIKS
Chain of Toll-like receptor 4 (Homo sapiens) (O00206 whole entry, the tested form may be a part): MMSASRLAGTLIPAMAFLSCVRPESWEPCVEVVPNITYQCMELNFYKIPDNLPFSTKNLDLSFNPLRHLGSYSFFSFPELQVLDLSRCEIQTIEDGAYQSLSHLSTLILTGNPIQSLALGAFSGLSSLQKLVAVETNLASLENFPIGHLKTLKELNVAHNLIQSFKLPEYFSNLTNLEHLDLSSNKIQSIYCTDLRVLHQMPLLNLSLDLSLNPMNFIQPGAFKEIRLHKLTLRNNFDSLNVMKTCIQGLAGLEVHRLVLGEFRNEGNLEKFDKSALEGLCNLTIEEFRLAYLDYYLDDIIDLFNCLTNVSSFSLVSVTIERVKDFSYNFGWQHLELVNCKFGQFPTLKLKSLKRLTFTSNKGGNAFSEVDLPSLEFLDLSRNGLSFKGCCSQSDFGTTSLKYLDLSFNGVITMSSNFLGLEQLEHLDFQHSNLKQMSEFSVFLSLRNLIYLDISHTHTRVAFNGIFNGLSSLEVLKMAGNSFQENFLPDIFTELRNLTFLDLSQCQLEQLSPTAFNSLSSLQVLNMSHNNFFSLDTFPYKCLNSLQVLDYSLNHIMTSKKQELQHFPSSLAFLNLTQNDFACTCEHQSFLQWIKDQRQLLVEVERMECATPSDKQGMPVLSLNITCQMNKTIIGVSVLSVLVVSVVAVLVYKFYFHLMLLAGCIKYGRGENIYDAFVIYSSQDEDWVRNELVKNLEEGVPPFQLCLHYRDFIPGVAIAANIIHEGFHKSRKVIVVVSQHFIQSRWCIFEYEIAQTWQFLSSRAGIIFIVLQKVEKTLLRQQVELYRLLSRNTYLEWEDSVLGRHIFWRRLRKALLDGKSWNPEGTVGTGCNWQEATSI

`CCCNC(=O)CC[C@H]1NC(=O)c2cc(Oc3cccc(N(C)C)c3)c(NC(=O)COCc3ccccc3)cc2NC1=O`: the inhibition in experiment [1] is 86.2%; in experiment [6], “Dose-dependent effect”; in experiment [7], “Dose-dependent effect”; in experiment [13], “Dose-dependent effect”; in experiment [14], “Dose-dependent effect”. Further, the IC50 in [2] was 2.36 µM. Besides, the inhibition result in [3] and in experiment [4] was “inactive” each time. For the same compound, the inhibition result in [5], in experiment [9], in [10], in experiment [11] and in experiment [12] was “Active” each time. The inhibition in vivo at 20 mg/kg in experiment [8] was found to be 67.3%.

For orientation: inhibition means the percentage by which the read-out fell short of the control. The term IC50 denotes the midpoint of a concentration-inhibition curve.
